From ChEMBL document CHEMBL3877296, “Design, synthesis, and biological evaluation of novel alkylsulfanyl-1,2,4-triazoles as cis-restricted combretastatin A-4 analogues” (Eur J Med Chem, 2017) come the findings set out here.

Assay [1] can be described thus: Cytotoxicity against human HepG2 cells assessed as growth inhibition after 48 hrs by MTT assay. The assay is classed as functional, cell-based. The note with it: HepG2, 48 h. Summed up:
(§1)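 Cells were kept in DMEM with 10% FBS and seeded at 5000 cells/well, then attached for 24 h at 37 °C. Compounds came from 20 mM DMSO stocks, serially diluted in medium, with 0.1% DMSO as vehicle control. After 48 h at 37 °C, MTT (5 mg/mL) was added for 4 h, formazan dissolved in DMSO and A570 read. IC50 was fitted from % inhibition versus control, mean of three independent experiments.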

A short description of assay [2]: Cytotoxicity against human PC3 cells assessed as growth inhibition after 48 hrs by MTT assay. The assay is classed as functional, cell-based. The note with it: PC-3, 48 h. Summed up:
as §1
(In general: Formazan colour is commonly taken as a measure of viable cells.)

The nature of assay [3]: Cytotoxicity against human HT-29 cells assessed as growth inhibition after 48 hrs by MTT assay. The note with it: HT-29, 48 h. The assay is classed as functional, cell-based. The essentials:
as §1

A short description of assay [4]: Cytotoxicity against human HCT116 cells assessed as growth inhibition after 48 hrs by MTT assay. It is filed as functional, cell-based. The following applies: HCT-116, 48 h. The essentials: as §1
Another assay is filed under the species Sus scrofa. In words: Inhibition of porcine brain tubulin polymerization at 10 uM in presence of GTP by spectrophotometric method relative to control. The essentials:
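Tubulin was purified from pig brain microtubule protein by three temperature-driven assembly/disassembly cycles, then phosphocellulose chromatography. Polymerization ran in PEM buffer (100 mM PIPES, 1 mM MgCl2, 1 mM EGTA) with 1 mM GTP and 5% glycerol at 37 °C, followed by light scattering at 340 nm. Percent inhibition came from plateau absorbance, with a DMSO negative control and a CA-4 reference run the same day.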

Take `COc1ccc(-n2c(SC)nnc2-c2cc(OC)c(OC)c(OC)c2)cc1`: the IC50 in assay [1], in assay [2], in assay [3] and in assay [4] was greater than 60 µM each time.
As for `COc1ccc(-n2c(S)nnc2-c2cc(OC)c(OC)c(OC)c2)cc1`, the IC50 (as a rule, the point on the concentration scale where inhibition reaches its midpoint) in assay [1] is 57.5 µM; in assay [2], greater than 60 µM; in assay [3] it was greater than 60 µM; in assay [4] it was greater than 60 µM.
For `COc1cc(-c2nnc(SCc3ccc(F)cc3)n2-c2ccc(N(C)C)cc2)cc(OC)c1OC`, the IC50 in assay [1] is 26.4 µM; in assay [2], 46.5 µM; in assay [3], 44.3 µM; in assay [4], greater than 60 µM.
Regarding `COc1ccc(/C=C\c2cc(OC)c(OC)c(OC)c2)cc1O` [COMBRETASTATIN A4], in the assay filed under Sus scrofa, the inhibition (commonly how much of the control response was suppressed) stood at 80%. The concentration for half-maximal inhibition (IC50) amounted to 5.29 µM in assay [1], 22 µM in assay [2], 1.96 µM in assay [3] and 6.1 µM in assay [4].
In the case of `COc1ccc(CSc2nnc(-c3cc(OC)c(OC)c(OC)c3)n2-c2ccc(N(C)C)cc2)cc1`, in the assay filed under Sus scrofa, the inhibition was determined as 49%. For the same compound, the 50% inhibitory concentration (IC50) in assay [1] was greater than 60 µM; in assay [2], greater than 60 µM; in assay [3], greater than 60 µM; in assay [4] it was 1.15 µM.
In the case of `COc1ccc(-n2c(SCC(=O)C3CC3)nnc2-c2cc(OC)c(OC)c(OC)c2)cc1`, in the assay filed under Sus scrofa, the inhibition is 36%. The 50% inhibitory concentration (IC50) was greater than 60 µM in assay [1], 37.2 µM in assay [2], greater than 60 µM in assay [3] and greater than 60 µM in assay [4].
For the compound `COc1cc(-c2nnc(SCC(=O)c3ccc4ccccc4c3)n2-c2ccc(N(C)C)cc2)cc(OC)c1OC`, the inhibition in the assay filed under Sus scrofa is 26%. Also, the concentration for half-maximal inhibition (IC50) is greater than 60 µM in assay [1], 18.1 µM in assay [2], greater than 60 µM in assay [3] and 54.5 µM in assay [4].
With `COc1ccc(-n2c(SCC(=O)c3ccc(OC)c(O)c3)nnc2-c2cc(OC)c(OC)c(OC)c2)cc1`, the IC50 in assay [1], in assay [2], in assay [3] and in assay [4] was greater than 60 µM throughout.
With `COc1ccc(-n2c(SCC(=O)c3ccc(F)cc3)nnc2-c2cc(OC)c(OC)c(OC)c2)cc1`, the inhibition in the assay listed under Sus scrofa was found to be 12%. Moreover, the IC50 in assay [1] was 10.7 µM; in assay [2], 58.2 µM; in assay [3] it was 42.5 µM; in assay [4] it was greater than 60 µM.
As for `COc1ccc(-n2c(SCc3ccc(F)cc3)nnc2-c2cc(OC)c(OC)c(OC)c2)cc1`, the half-inhibitory concentration (IC50) amounted to 35 µM in assay [1], 35 µM in assay [2], 50.7 µM in assay [3] and 38.7 µM in assay [4].
For `COc1ccc(NC(=O)CSc2nnc(-c3cc(OC)c(OC)c(OC)c3)n2-c2ccc(OC)cc2)cc1`, the inhibition in the assay filed under Sus scrofa amounted to 10%. In addition, the IC50 in assay [1] is greater than 60 µM; in assay [2], 25.8 µM; in assay [3] it was 45.2 µM; in assay [4], greater than 60 µM.
Consider `COc1cc(-c2nnc(SCC(=O)Nc3ccc(Cl)cc3)n2-c2ccc(N(C)C)cc2)cc(OC)c1OC`, for which, in the assay listed under Sus scrofa, the inhibition came out at 17%. Also, the IC50 in assay [1] is greater than 60 µM; in assay [2], greater than 60 µM; in assay [3], greater than 60 µM; in assay [4] it was 39.3 µM.
As to `COc1ccc(-n2c(SCc3ccccc3)nnc2-c2cc(OC)c(OC)c(OC)c2)cc1`, the inhibition in the assay filed under Sus scrofa turned out to be 16%. The IC50 in assay [1] is greater than 60 µM; in assay [2], 34.1 µM; in assay [3], greater than 60 µM; in assay [4], 42.4 µM.
As to `COc1cc(-c2nnc(SCC(=O)c3ccccc3)n2-c2ccc(N(C)C)cc2)cc(OC)c1OC`, in the assay listed under Sus scrofa, the inhibition came to 16%. Also, the IC50 worked out at 18.9 µM in assay [1], 38.6 µM in assay [2], 45.1 µM in assay [3] and 42.5 µM in assay [4].
For `COc1cc(-c2nnc(SC)n2-c2ccc(N(C)C)cc2)cc(OC)c1OC`, the IC50 in assay [1], in assay [2], in assay [3] and in assay [4] was greater than 60 µM throughout.
As for `COc1cc(-c2nnc(SCc3ccc(C)cc3)n2-c2ccc(N(C)C)cc2)cc(OC)c1OC`, in the assay listed under Sus scrofa, the inhibition is 21%. For the same compound, the IC50 in assay [1] was greater than 60 µM; in assay [2], 37.3 µM; in assay [3] it was 27.4 µM; in assay [4], greater than 60 µM.
With `COc1cc(-c2nnc(SCc3ccccc3)n2-c2ccc(N(C)C)cc2)cc(OC)c1OC`, the half-maximal inhibitory concentration (IC50) was greater than 60 µM in assay [1], 55.8 µM in assay [2], greater than 60 µM in assay [3] and 54 µM in assay [4].
As to `COc1ccc(C(=O)CSc2nnc(-c3cc(OC)c(OC)c(OC)c3)n2-c2ccc(OC)cc2)cc1`, the inhibition in the assay listed under Sus scrofa is 30%. Moreover, the IC50 in assay [1] is 18.1 µM; in assay [2], greater than 60 µM; in assay [3], greater than 60 µM; in assay [4] it was greater than 60 µM.
On to `COc1ccc(-n2c(SCC(=O)c3ccccc3)nnc2-c2cc(OC)c(OC)c(OC)c2)cc1`, for which the IC50 in assay [1] was 16.2 µM; in assay [2], greater than 60 µM; in assay [3], greater than 60 µM; in assay [4] it was greater than 60 µM.
For the compound `COc1ccc(-n2c(SCc3ccc(C)cc3)nnc2-c2cc(OC)c(OC)c(OC)c2)cc1`, in the assay listed under Sus scrofa, the inhibition came to 15%. Further, the IC50 was 31.6 µM in assay [1], 56.5 µM in assay [2], greater than 60 µM in assay [3] and 33.3 µM in assay [4].
On to `COc1cc(-c2nnc(SCC(=O)c3ccc(F)cc3)n2-c2ccc(N(C)C)cc2)cc(OC)c1OC`, for which the IC50 in assay [1] was greater than 60 µM; in assay [2] it was 42.3 µM; in assay [3] it was 78 µM; in assay [4], 31.1 µM.
On the same counts, the results for `COc1ccc(-n2c(SCC(=O)c3ccc4ccccc4c3)nnc2-c2cc(OC)c(OC)c(OC)c2)cc1` are greater than 60 µM, greater than 60 µM, 53.4 µM and greater than 60 µM.
With `COc1ccc(C(=O)CSc2nnc(-c3cc(OC)c(OC)c(OC)c3)n2-c2ccc(N(C)C)cc2)cc1`, the inhibition in the assay filed under Sus scrofa turned out to be 38%. In addition, the IC50 was 18.8 µM in assay [1], 22 µM in assay [2], 64 µM in assay [3] and greater than 60 µM in assay [4].
On to `COc1ccc(C(=O)CSc2nnc(-c3cc(OC)c(OC)c(OC)c3)n2-c2ccc(N(C)C)cc2)cc1O`, for which the concentration for half-maximal inhibition (IC50) was greater than 100 µM in assay [1], greater than 100 µM in assay [2], greater than 60 µM in assay [3] and greater than 100 µM in assay [4].
As for `COc1ccc(CSc2nnc(-c3cc(OC)c(OC)c(OC)c3)n2-c2ccc(OC)cc2)cc1`, the inhibition in the assay filed under Sus scrofa was 29%. Besides, the IC50 was 41.1 µM in assay [1], 40.3 µM in assay [2], greater than 60 µM in assay [3] and 49.6 µM in assay [4].
For `CCSc1nnc(-c2cc(OC)c(OC)c(OC)c2)n1-c1ccc(N(C)C)cc1`, the IC50 was greater than 60 µM in assay [1], 46.2 µM in assay [2], greater than 60 µM in assay [3] and greater than 60 µM in assay [4].
With `CCSc1nnc(-c2cc(OC)c(OC)c(OC)c2)n1-c1ccc(OC)cc1`, the IC50 was greater than 60 µM in assay [1], 57.7 µM in assay [2], greater than 60 µM in assay [3] and greater than 60 µM in assay [4].
As for `COc1ccc(NC(=O)CSc2nnc(-c3cc(OC)c(OC)c(OC)c3)n2-c2ccc(N(C)C)cc2)cc1`, the IC50 is greater than 60 µM in assay [1], 56.1 µM in assay [2], 51.4 µM in assay [3] and greater than 60 µM in assay [4].
Turning to `CCOC(=O)CSc1nnc(-c2cc(OC)c(OC)c(OC)c2)n1-c1ccc(OC)cc1`, the IC50 in assay [1], in assay [2], in assay [3] and in assay [4] was greater than 60 µM in each case.
Consider `CCOC(=O)CSc1nnc(-c2cc(OC)c(OC)c(OC)c2)n1-c1ccc(N(C)C)cc1`, for which the IC50 in assay [1] is greater than 60 µM; in assay [2], greater than 60 µM; in assay [3], 28.8 µM; in assay [4], greater than 60 µM.
Regarding `COc1cc(-c2nnc(SCC(=O)C3CC3)n2-c2ccc(N(C)C)cc2)cc(OC)c1OC`, the IC50 was greater than 60 µM in assay [1], 45.9 µM in assay [2], greater than 60 µM in assay [3] and greater than 60 µM in assay [4].
As to `COc1cc(-c2nnc(S)n2-c2ccc(N(C)C)cc2)cc(OC)c1OC`, the IC50 in assay [1], in assay [2], in assay [3] and in assay [4] was greater than 60 µM each time.
